Assay results of several laboratories.
Each line is one published result; the experiments were not run side by side.
Target: Dual specificity protein kinase CLK3 (CLK3, Homo sapiens, UniProt P49761)
Method: competition with immobilised ligand

O=C(Nc1c[nH]nc1C(=O)NC1CCNCC1)c1cc(F)cc(F)c1
remaining binding (binding; 1 µM): 100%

CNC(=O)[C@@H]1CC[C@@H](n2c(-c3ccc4cnccc4c3)nc3ccc(C(=O)NCc4cccc(C(N)=O)c4)cc32)C1
remaining binding (binding; 1 µM): 100%

O=C1CCc2cc(Nc3cc(OC4CCOCC4)c([N+](=O)[O-])cc3Cl)ccc2N1
remaining binding (cell-free assay; 1 µM): 100%

c1cncc(-c2cccc(Nc3nccc(NC4CCCCC4)n3)c2)c1
remaining binding (binding; 10 µM): 57%

Nc1c(C(=O)NCc2ccc(C(=O)NCCCC3CCCCC3)cc2)cnn1-c1ccccc1
remaining binding (cell-free assay; 0.1 µM): 95%

O=C(NCCCN1CCOCC1)c1ccc(Nc2ncc(Cl)c(-c3ccc(Cl)s3)n2)cc1
remaining binding (binding; 1 µM): 37%

CN(C(=O)c1ccccc1)c1cc(N(C)c2ccc3c(c2)CCc2ccc(C(=O)NCCN4CCOCC4)cc2C3=O)ccc1F
remaining binding (cell-free assay; 1 µM): 100%

O=C(c1ccc(Nc2ncc(Cl)c(-c3cc4ccccc4s3)n2)cc1)N1CCC(N2CCCC2)CC1
remaining binding (binding; 1 µM): 7.4%

O=C(NCCCC1CCCCC1)c1ccc(CNC(=O)c2cnn(-c3ccccc3)c2C(F)(F)F)cc1
remaining binding (cell-free assay; 0.1 µM): 100%

COc1cnc(Nc2cccc(S(N)(=O)=O)c2)nc1N1CCN(c2ccccc2)C(=O)C1
remaining binding (binding; 1 µM): 100%

O=C(c1ccc(Nc2ncc(Cl)c(-c3ccc(Cl)s3)n2)cc1)N1CCC(N2CCCC2)CC1
remaining binding (binding; 1 µM): 15%

CN(CCCC(F)(F)F)c1nccc(-c2cnn3ncccc23)n1
remaining binding (binding; 1 µM): 84%

FC(F)(F)Oc1cccc(-c2cnc3ccc(-c4ccncc4)nn23)c1
remaining binding (cell-free assay; 5 µM): 8.1%

Nc1ncc2c(n1)-c1c([nH]c3ccc(C#CC4CC4)cc13)CCCC2
remaining binding (binding; 1 µM): 96%
